Results collected from several papers.
Each line is one published result; the experiments were not run side by side.
Target: Serine/threonine-protein kinase Nek9 (NEK9, Homo sapiens, UniProt Q8TD19)
One construct used (Q8TD19 1-979): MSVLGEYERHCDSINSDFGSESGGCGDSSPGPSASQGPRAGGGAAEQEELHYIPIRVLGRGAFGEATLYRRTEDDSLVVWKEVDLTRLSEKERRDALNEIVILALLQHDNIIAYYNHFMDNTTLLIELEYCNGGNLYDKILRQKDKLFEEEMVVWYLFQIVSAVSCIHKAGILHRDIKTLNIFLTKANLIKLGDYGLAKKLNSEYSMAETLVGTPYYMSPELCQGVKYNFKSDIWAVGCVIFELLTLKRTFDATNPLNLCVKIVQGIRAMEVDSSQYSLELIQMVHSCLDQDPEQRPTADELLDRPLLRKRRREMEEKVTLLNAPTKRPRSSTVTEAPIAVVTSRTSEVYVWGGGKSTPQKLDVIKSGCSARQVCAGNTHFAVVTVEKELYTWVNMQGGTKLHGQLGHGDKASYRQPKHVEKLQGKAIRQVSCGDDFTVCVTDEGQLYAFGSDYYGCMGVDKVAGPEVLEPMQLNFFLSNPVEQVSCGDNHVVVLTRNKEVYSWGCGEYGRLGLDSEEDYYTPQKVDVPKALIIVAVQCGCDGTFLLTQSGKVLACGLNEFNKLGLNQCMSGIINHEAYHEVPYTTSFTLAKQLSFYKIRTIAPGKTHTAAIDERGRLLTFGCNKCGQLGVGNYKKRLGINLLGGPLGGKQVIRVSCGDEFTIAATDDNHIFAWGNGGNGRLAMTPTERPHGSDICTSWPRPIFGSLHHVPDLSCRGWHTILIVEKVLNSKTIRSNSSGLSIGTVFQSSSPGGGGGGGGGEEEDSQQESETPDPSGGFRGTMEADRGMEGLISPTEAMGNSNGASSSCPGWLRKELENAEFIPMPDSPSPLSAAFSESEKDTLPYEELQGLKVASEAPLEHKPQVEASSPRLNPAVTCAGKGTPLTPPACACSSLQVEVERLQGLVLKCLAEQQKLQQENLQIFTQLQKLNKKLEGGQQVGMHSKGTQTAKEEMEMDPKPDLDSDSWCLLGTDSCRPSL

The remaining binding of O=C(NCC1CCOCC1)c1n[nH]cc1NC(=O)c1c(F)cccc1F is reported as 92% (binding, competition with immobilised ligand; 1 µM).
For N[C@@H]1CCN(c2nccc(-c3cnn4ncccc34)n2)C1, the remaining binding was 100% (binding; 1 µM).
COc1ccc2cc(OCC3(C(=O)O)CN(C(=O)c4ccc(F)cc4)C3)ccc2c1 gave a remaining binding of 100% (cell-free assay, competition with immobilised ligand; 1 µM).
FC(F)(F)Oc1cccc(-c2cnc3ccc(-c4ccncc4)nn23)c1 gave a remaining binding of 91% (cell-free assay, competition with immobilised ligand; 5 µM).
CC(=O)Nc1c(C(C)=O)c(=O)n(C)c2nc(-c3ccc(Cl)cc3Cl)c(-c3ccc(Cl)cc3)cc12 gave a remaining binding of 100% (cell-free assay, competition with immobilised ligand; 1 µM).
With COc1cnc(Nc2cccc(S(N)(=O)=O)c2)nc1N1CCN(c2ccccc2)CC1 the remaining binding was 83% (binding, competition with immobilised ligand; 1 µM).
COc1ccnn2ncc(-c3ccnc(N(C)C)n3)c12 gave a remaining binding of 100% (binding; 1 µM).
With O=C(NCCCN1CCOCC1)c1ccc(Nc2ncc(Cl)c(-c3ccc(Cl)s3)n2)cc1 the remaining binding was 13% (binding, competition with immobilised ligand; 1 µM).
The remaining binding of Cn1nc(C(=O)NCc2ccc(C(=O)O)cc2)cc1-c1ccc2[nH]ccc2c1 is reported as 99% (cell-free assay, competition with immobilised ligand; 0.1 µM).
Cc1cnn2ncc(-c3ccnc(N(C)C)n3)c2c1 gave a remaining binding of 100% (binding; 1 µM).
C[C@H](c1ccc(F)cc1)N(Cc1cccc(C(=O)O)c1)C(=O)c1cnc2ccccc2c1 gave a remaining binding of 100% (cell-free assay, competition with immobilised ligand; 1 µM).
C[C@@H]1CCN(c2nccc(-c3cnn4ncccc34)n2)C1 has a remaining binding of 81% (binding; 1 µM).
C=CC(=O)N1CCC(C(=O)NCC(=O)N2CCN(c3nc(-c4cnc(N)nc4C(F)F)nc(N4CCOCC4)n3)CC2)CC1 gave a remaining binding of 100% (binding, competition with immobilised ligand; 1 µM).
With CN(C)c1nccc(-c2cnc3ncccn23)n1 the remaining binding was 88% (binding; 1 µM).
CCN1CCN(Cc2ccc(C(=O)Nc3ccc(C)c(Oc4ccc5c(c4)CC(=O)N5)c3)cc2C(F)(F)F)CC1 gave a remaining binding of 100% (binding, competition with immobilised ligand; 1 µM).
CN(C)c1nccc(-c2cnn3ncccc23)n1 has a remaining binding of 100% (binding; 1 µM).
With CCCOc1ccc([C@H]2[C@H](C(=O)O)[C@@H](c3ccc4c(c3)OCO4)CN2CC(=O)Nc2c(CC)cccc2CC)cc1 the remaining binding was 95% (cell-free assay, competition with immobilised ligand; 1 µM).
O=C(c1ccc(Nc2ncc(Cl)c(-c3cc4ccccc4s3)n2)cc1)N1CCC(N2CCCC2)CC1 has a remaining binding of 33% (binding, competition with immobilised ligand; 1 µM).
With NS(=O)(=O)c1cc(NC(=O)C2(c3ccccc3Cl)CC2)ccc1Oc1cccc(Cl)c1 the remaining binding was 94% (cell-free assay, competition with immobilised ligand; 1 µM).
For O=C(c1ccc(Nc2ncc(Cl)c(-c3ccc(Cl)s3)n2)cc1)N1CCC(N2CCCC2)CC1, the remaining binding was 23% (binding, competition with immobilised ligand; 1 µM).
Cc1c(NC(=O)c2cc(C(N)=O)nc3cc(F)ccc23)c(C(F)(F)F)nn1Cc1ccc(C#N)cc1 gave a remaining binding of 95% (cell-free assay, competition with immobilised ligand; 1 µM).
With CN(C)c1ncc(F)c(-c2cnn3ncccc23)n1 the remaining binding was 100% (binding; 1 µM).
